Laboratory results: ChEMBL document CHEMBL3120113, “New 1-arylindoles based serotonin 5-HT7 antagonists. Synthesis and binding evaluation studies” (Eur J Med Chem, 2014)

Columns and labels:
[1] = biological target: T1, 5-hydroxytryptamine receptor 1A (Rattus norvegicus, UniProt P19327); assay: Displacement of [3H]-8-OH-DPAT from 5HT1A receptor in rat hippocampus homogenates after 15 mins by scintillation counting; assay type: tissue-based
T1 sequence (P19327 whole entry): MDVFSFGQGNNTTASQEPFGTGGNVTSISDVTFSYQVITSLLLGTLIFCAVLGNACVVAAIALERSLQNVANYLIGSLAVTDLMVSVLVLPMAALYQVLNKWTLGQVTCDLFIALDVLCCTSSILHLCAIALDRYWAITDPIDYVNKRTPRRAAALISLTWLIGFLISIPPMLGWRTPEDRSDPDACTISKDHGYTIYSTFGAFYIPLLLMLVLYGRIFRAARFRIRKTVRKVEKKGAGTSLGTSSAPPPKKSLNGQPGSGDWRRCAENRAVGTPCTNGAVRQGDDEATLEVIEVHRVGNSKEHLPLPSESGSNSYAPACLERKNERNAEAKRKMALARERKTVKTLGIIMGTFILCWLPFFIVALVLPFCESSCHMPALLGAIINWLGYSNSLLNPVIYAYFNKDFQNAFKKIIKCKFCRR
How it was run: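 Rat hippocampal membranes were prepared in 50 mM Tris–HCl pH 7.4 (35,000 g spins, 10 min at 37 °C between). Resuspended in Tris–HCl with 4 mM MgCl2, 10 mM pargyline and 0.1% ascorbate. 1 nM [3H]-8-OH-DPAT, 15 min at 37 °C, GF/B filtration. 10 μM 5-HT defined nonspecific binding. Triplicates at 7–8 concentrations (10⁻¹¹–10⁻⁴ M).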

[2] = biological target: T2, 5-hydroxytryptamine receptor 7 (Homo sapiens, UniProt P34969); assay: Displacement of [3H]-5-CT from cloned human 5HT7B receptor expressed in HEK293 cells after 1 hr by scintillation counting; assay type: cell-based
How it was run: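 HEK293 membranes stably expressing human 5-HT7b receptor, homogenized and spun twice at 35,000 g with 15 min at 37 °C between. Assay buffer was 50 mM Tris–HCl with 4 mM MgCl2, […] and 0.1% ascorbate. 0.6 nM [3H]-5-CT, 1 h at 37 °C, then filtration. 10 μM 5-HT defined nonspecific binding. Triplicates at 7–8 concentrations (10⁻¹¹–10⁻⁴ M).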

[3] = biological target: 5-hydroxytryptamine receptor 2A (Homo sapiens) (UniProt P28223); assay: Binding affinity to 5HT2A receptor (unknown origin) at 10 nM
[4] = biological target: 5-hydroxytryptamine receptor 2A (Homo sapiens) (UniProt P28223); assay: Binding affinity to 5HT2A receptor (unknown origin) at 1 uM
[5] = Selectivity ratio of Ki for human 5HT7B receptor to Ki for 5HT1A receptor in rat hippocampus homogenates; assay type: tissue-based
How it was run: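 Ratio of Ki values from two radioligand displacement assays. 5-HT1A: rat hippocampal membranes, 1 nM [3H]-8-OH-DPAT, 15 min at 37 °C, filtration. 5-HT7b: membranes from HEK293 cells stably expressing the human receptor, 0.6 nM [3H]-5-CT, 1 h at 37 °C. Both used Tris-HCl buffer with MgCl2, pargyline and ascorbate, and 10 μM 5-HT for nonspecific binding. Compounds were tested in triplicate at 7–8 concentrations (10⁻¹¹–10⁻⁴ M). Ki was derived by Cheng–Prusoff from three experiments.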

[6] = biological target: T3, 5-hydroxytryptamine receptor 1A (Homo sapiens, UniProt P08908); assay: Binding affinity to 5HT1A receptor (unknown origin)
T3 sequence (P08908 whole entry): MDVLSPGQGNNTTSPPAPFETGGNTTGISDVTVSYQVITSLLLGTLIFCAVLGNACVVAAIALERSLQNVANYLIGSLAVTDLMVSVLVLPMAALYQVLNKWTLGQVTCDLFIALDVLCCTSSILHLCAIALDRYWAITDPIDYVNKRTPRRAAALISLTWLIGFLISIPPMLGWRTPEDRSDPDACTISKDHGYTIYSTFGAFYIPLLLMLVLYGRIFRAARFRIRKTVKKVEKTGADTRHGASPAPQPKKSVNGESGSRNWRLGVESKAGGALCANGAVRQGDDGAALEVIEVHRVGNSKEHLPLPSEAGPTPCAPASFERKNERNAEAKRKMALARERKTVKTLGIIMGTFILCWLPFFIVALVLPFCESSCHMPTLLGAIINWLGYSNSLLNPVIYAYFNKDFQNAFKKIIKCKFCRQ

[7] = biological target: T2, 5-hydroxytryptamine receptor 7; assay: Binding affinity to 5HT7 receptor (unknown origin)

T2 sequence (P34969 whole entry): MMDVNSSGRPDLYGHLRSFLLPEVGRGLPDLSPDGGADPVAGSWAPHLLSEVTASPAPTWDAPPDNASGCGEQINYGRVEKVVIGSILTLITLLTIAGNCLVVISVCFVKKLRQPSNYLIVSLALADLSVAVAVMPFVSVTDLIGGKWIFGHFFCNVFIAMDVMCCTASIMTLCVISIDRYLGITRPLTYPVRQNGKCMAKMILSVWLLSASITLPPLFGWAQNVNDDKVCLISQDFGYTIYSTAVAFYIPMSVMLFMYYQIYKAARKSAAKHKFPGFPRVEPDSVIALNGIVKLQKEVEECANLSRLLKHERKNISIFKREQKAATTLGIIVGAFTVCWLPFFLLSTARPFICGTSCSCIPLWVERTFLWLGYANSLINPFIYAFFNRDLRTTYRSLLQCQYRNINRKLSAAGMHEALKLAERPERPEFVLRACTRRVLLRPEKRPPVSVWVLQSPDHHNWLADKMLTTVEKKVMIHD
5-hydroxytryptamine receptor 2A (Homo sapiens), sequence (P28223 whole entry): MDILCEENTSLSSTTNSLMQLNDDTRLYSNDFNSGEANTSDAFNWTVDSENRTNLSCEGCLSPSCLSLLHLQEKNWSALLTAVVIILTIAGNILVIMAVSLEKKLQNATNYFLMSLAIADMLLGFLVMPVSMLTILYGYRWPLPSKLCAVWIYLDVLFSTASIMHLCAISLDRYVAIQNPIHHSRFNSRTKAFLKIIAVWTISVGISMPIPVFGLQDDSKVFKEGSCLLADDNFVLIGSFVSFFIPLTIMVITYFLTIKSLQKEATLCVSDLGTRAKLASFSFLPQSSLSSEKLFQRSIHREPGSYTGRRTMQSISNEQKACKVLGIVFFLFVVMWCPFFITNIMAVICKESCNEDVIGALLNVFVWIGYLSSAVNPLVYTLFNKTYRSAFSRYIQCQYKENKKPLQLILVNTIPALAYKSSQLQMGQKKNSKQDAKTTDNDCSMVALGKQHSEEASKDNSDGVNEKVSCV

SMILES: Cc1ccc(-n2cc(CN3CCN(c4ccccc4)CC3)c3ccccc32)cc1
- Ki [1]: 332 nM

SMILES: Cc1ccccc1-n1cc(CCN(C)C)c2ccccc21
- Ki [2]: 283 nM
- Ki [1]: 59 nM

SMILES: COc1ccccc1N1CCN(Cc2cn(-c3cccc4ccccc34)c3ccccc23)CC1
- inhibition [3]: 6%
- inhibition [4]: 10%
- Ki [1]: 70 nM

SMILES: CC(C)c1ccccc1-n1cc(CN2CCN(c3ccccc3)CC2)c2ccccc21
- Ki [1]: 118 nM

SMILES: COc1ccccc1N1CCN(Cc2cn(-c3ccccc3C(C)C)c3ccccc23)CC1
- Ki [1]: 58 nM

SMILES: CN(C)CCc1cn(-c2cccc3ccccc23)c2ccccc12
- Ki [2]: 649 nM
- Ki [1]: 144 nM

SMILES: c1ccc(N2CCN(Cc3cn(-c4ccccc4)c4ccccc34)CC2)cc1
- Ki [1]: 216 nM

SMILES: COc1ccccc1-n1cc(CN2CCN(c3ccccc3)CC2)c2ccccc21
- Ki [1]: 86 nM

SMILES: c1ccc(N2CCN(Cc3cn(-c4cccc5ccccc45)c4ccccc34)CC2)cc1
- Ki [1]: 545 nM

SMILES: COc1ccccc1N1CCN(Cc2cn(-c3ccccn3)c3ccccc23)CC1
- Ki [1]: 55 nM

SMILES: FC(F)(F)c1ccccc1-n1cc(CN2CCN(c3ccccc3)CC2)c2ccccc21
- Ki [1]: 81 nM

SMILES: CN(C)CCc1cn(-c2ccccc2)c2ccccc12
- Ratio Ki [5]: 19
- Ki [2]: 1200 nM
- Ki [1]: 62 nM

SMILES: Oc1ccccc1N1CCN(Cc2cn(-c3ccccc3)c3ccccc23)CC1
- Ki [1]: 17 nM

SMILES: c1ccc(N2CCN(Cc3cn(-c4ccc5ccccc5c4)c4ccccc34)CC2)cc1
- Ki [1]: 1950 nM

SMILES: COc1ccccc1N1CCN(Cc2cn(-c3ccccc3C)c3ccccc23)CC1
- Ki [1]: 15 nM

SMILES: Cc1cccc(-n2cc(CN3CCN(c4ccccc4)CC3)c3ccccc32)c1
- Ki [1]: 90 nM

SMILES: c1ccc(-c2ccc(-n3cc(CN4CCN(c5ccccc5)CC4)c4ccccc43)cc2)cc1
- Ki [1]: 49000 nM

SMILES: c1ccc(N2CCN(Cc3cn(-c4ccccn4)c4ccccc34)CC2)cc1
- Ki [1]: 95 nM

SMILES: c1ccc(N2CCN(Cc3cn(-c4cccnc4)c4ccccc34)CC2)cc1
- Ki [1]: 190 nM

SMILES: N#Cc1ccccc1-n1cc(CN2CCN(c3ccccc3)CC2)c2ccccc21
- Ki [1]: 36 nM

SMILES: Cc1cccc(-n2cc(CCN(C)C)c3ccccc32)c1C
- Ki [2]: 317 nM
- Ki [1]: 76 nM

SMILES: Cc1ccccc1-n1cc(CN2CC=C(c3ccccc3)CC2)c2ccccc21
- Ki [1]: 178 nM

SMILES: Cc1ccccc1-n1cc(CN2CCN(C)CC2)c2ccccc21
- Ki [1]: 2910 nM

SMILES: COc1ccccc1N1CCN(Cc2ccn(-c3ccccc3C)c2)CC1
- Ki [6]: 41 nM
- Ki [7]: 21 nM

SMILES: Cc1ccccc1-n1cc(CN2CCN(c3ccccc3)CC2)c2ccccc21
- Ki [1]: 95 nM

SMILES: CCc1ccccc1-n1cc(CN2CCN(c3ccccc3)CC2)c2ccccc21
- Ki [1]: 134 nM

SMILES: Cc1cccc(-n2cc(CN3CCN(c4ccccc4)CC3)c3ccccc32)c1C
- Ki [1]: 324 nM

SMILES: COc1ccccc1N1CCN(Cc2cn(-c3ccccc3)c3ccccc23)CC1
- Ki [1]: 10 nM

SMILES: COc1ccccc1N1CCN(Cc2cn(-c3cccc(C)c3C)c3ccccc23)CC1
- inhibition [3]: 0%
- inhibition [4]: 0%
- Ki [1]: 17 nM

SMILES: Oc1ccccc1N1CCN(Cc2cn(-c3cccc4ccccc34)c3ccccc23)CC1
- Ki [1]: 57 nM
